Measured values reported in ChEMBL document CHEMBL3232885, “Synthesis, characterization and pharmacological screening of some novel 5-imidazopyrazole incorporated polyhydroquinoline derivatives” (Eur J Med Chem, 2014).
Converted amounts (≈) assume the structure as drawn.

Legend:
Vibrio cholerae = test: Antibacterial activity against Vibrio cholerae MTCC 3906 assessed as growth inhibition after 24 to 48 hrs by broth microdilution method; format: functional
Streptococcus pneumoniae = test: Antibacterial activity against Streptococcus pneumoniae MTCC 1936 assessed as growth inhibition after 24 to 48 hrs by broth microdilution method; format: functional
Summary of the method: (§1)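 Bacteria were grown in Mueller-Hinton broth with inoculum adjusted to 10⁸ CFU mL⁻¹ by turbidity. Compounds were serially diluted in 2% aqueous DMSO and incubated at 37 °C overnight. Growth was checked by subculture at 24 and 48 h. MIC was taken as the highest dilution with no turbidity after spot subculture.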

Salmonella typhi = test: Antibacterial activity against Salmonella typhi MTCC 98 assessed as growth inhibition after 24 to 48 hrs by broth microdilution method; format: functional, Salmonella enterica subsp. enterica serovar Typhi; settings: Salmonella enterica
Escherichia coli = test: Antibacterial activity against Escherichia coli MTCC 443 assessed as growth inhibition after 24 to 48 hrs by broth microdilution method; format: functional; summary of the method: as §1
Clostridium tetani = test: Antibacterial activity against Clostridium tetani MTCC 449 assessed as growth inhibition after 24 to 48 hrs by broth microdilution method; format: functional
Bacillus subtilis = test: Antibacterial activity against Bacillus subtilis MTCC 441 assessed as growth inhibition after 24 to 48 hrs by broth microdilution method; format: functional; summary of the method: as §1
[1] = test system: Mycobacterium tuberculosis; test: Antitubercular activity against Mycobacterium tuberculosis H37Rv assessed as inhibition of colony formation at 250 ug/mL after 2 to 4 weeks by Lowensteine-Jensen method relative to control; format: functional
Plasmodium falciparum = test: Antimalarial activity against chloroquine/quinine sensitive Plasmodium falciparum assessed as parasite growth inhibition after 48 hrs; format: functional, organism-based
Candida albicans = test: Antifungal activity against Candida albicans MTCC 227 assessed as growth inhibition after 24 to 48 hrs by broth microdilution method; format: functional
Summary of the method: (§2)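 Fungal nutrition used Sabouraud Dextrose broth with inoculum at 10⁸ CFU mL⁻¹ by turbidity. Serial compound dilutions were made in 2% DMSO in water. Growth was noted on subculture after 24 and 48 h. MIC was taken as the highest dilution preventing visible turbidity after spot subculture.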

[2] = test system: Mycobacterium tuberculosis; test: Antitubercular activity against Mycobacterium tuberculosis H37Rv assessed as inhibition of colony formation at 100 ug/mL after 2 to 4 weeks by Lowensteine-Jensen method relative to control; format: functional
Aspergillus fumigatus = test: Antifungal activity against Aspergillus fumigatus MTCC 3008 assessed as growth inhibition after 24 to 48 hrs by broth microdilution method; format: functional; summary of the method: as §2

Molecule | MIC (Vibrio cholerae) | MIC (Streptococcus pneumoniae) | MIC (Salmonella typhi) | MIC (Escherichia coli) | MIC (Clostridium tetani) | MIC (Bacillus subtilis) | inhibition at 250 µg/mL [1] | IC50 (Plasmodium falciparum) | MIC (Candida albicans) | inhibition at 100 µg/mL [2] | MIC (Aspergillus fumigatus)
O=C(N[C@H](CO)[C@H](O)c1ccc([N+](=O)[O-])cc1)C(Cl)Cl [CHLORAMPHENICOL] | 50 µg/mL (≈ 155 µM) | 100 µg/mL (≈ 309 µM) | 50 µg/mL (≈ 155 µM) | 10 µg/mL (≈ 30.9 µM) | 25 µg/mL (≈ 77.4 µM) | 50 µg/mL (≈ 155 µM) | – | – | – | – | –
Cc1nn(-c2ccccc2)c(-n2ccnc2)c1C1C(C#N)=C(N)N(c2cccc(O)c2)C2=C1C(=O)CC(C)(C)C2 (stereo not given) | 62.5 µg/mL (≈ 118 µM) | 200 µg/mL (≈ 376 µM) | 250 µg/mL (≈ 470 µM) | 200 µg/mL (≈ 376 µM) | 200 µg/mL (≈ 376 µM) | 500 µg/mL (≈ 941 µM) | 38% | 0.034 µg/mL (≈ 0.064 µM) | 1000 µg/mL (≈ 1880 µM) | 34% | 500 µg/mL (≈ 941 µM)
Cc1nn(-c2ccccc2)c(-n2ccnc2)c1C1C(C#N)=C(N)N(c2ccc(O)cc2)C2=C1C(=O)CC(C)(C)C2 (stereo not given) | 250 µg/mL (≈ 470 µM) | 200 µg/mL (≈ 376 µM) | 250 µg/mL (≈ 470 µM) | 200 µg/mL (≈ 376 µM) | 500 µg/mL (≈ 941 µM) | 250 µg/mL (≈ 470 µM) | 94% | 1.23 µg/mL (≈ 2.31 µM) | 500 µg/mL (≈ 941 µM) | 94% | 1000 µg/mL (≈ 1880 µM)
Cc1nn(-c2ccccc2)c(-n2ccnc2)c1C1C(C(N)=O)=C(N)N(c2cccc(O)c2)C2=C1C(=O)CC(C)(C)C2 (stereo not given) | 200 µg/mL (≈ 364 µM) | 125 µg/mL (≈ 227 µM) | 200 µg/mL (≈ 364 µM) | 125 µg/mL (≈ 227 µM) | 200 µg/mL (≈ 364 µM) | 200 µg/mL (≈ 364 µM) | 84% | 0.57 µg/mL (≈ 1.04 µM) | 500 µg/mL (≈ 910 µM) | 75% | 500 µg/mL (≈ 910 µM)
CC1(C)S[C@@H]2[C@H](NC(=O)[C@H](N)c3ccccc3)C(=O)N2[C@H]1C(=O)O [AMPICILLIN] | 50 µg/mL (≈ 143 µM) | 100 µg/mL (≈ 286 µM) | 10 µg/mL (≈ 28.6 µM) | 10 µg/mL (≈ 28.6 µM) | 100 µg/mL (≈ 286 µM) | 100 µg/mL (≈ 286 µM) | – | – | – | – | –
Cc1nn(-c2ccccc2)c(-n2ccnc2)c1C1C(C#N)=C(N)N(c2ccccc2O)C2=C1C(=O)CC(C)(C)C2 (stereo not given) | 125 µg/mL (≈ 235 µM) | 125 µg/mL (≈ 235 µM) | 250 µg/mL (≈ 470 µM) | 250 µg/mL (≈ 470 µM) | 200 µg/mL (≈ 376 µM) | 100 µg/mL (≈ 188 µM) | 45% | 0.71 µg/mL (≈ 1.34 µM) | 1000 µg/mL (≈ 1880 µM) | 38% | 500 µg/mL (≈ 941 µM)
CCOC(=O)C1=C(N)N(c2cccc(O)c2)C2=C(C(=O)CC(C)(C)C2)C1c1c(C)nn(-c2ccccc2)c1-n1ccnc1 (stereo not given) | 125 µg/mL (≈ 216 µM) | 200 µg/mL (≈ 346 µM) | 200 µg/mL (≈ 346 µM) | 200 µg/mL (≈ 346 µM) | 250 µg/mL (≈ 432 µM) | 500 µg/mL (≈ 864 µM) | 12% | 0.072 µg/mL (≈ 0.124 µM) | 250 µg/mL (≈ 432 µM) | 9% | 1000 µg/mL (≈ 1730 µM)
Cc1nn(-c2ccccc2)c(-n2ccnc2)c1C1C(C(N)=O)=C(N)N(c2ccc(O)cc2)C2=C1C(=O)CCC2 (stereo not given) | 500 µg/mL (≈ 959 µM) | 250 µg/mL (≈ 479 µM) | 100 µg/mL (≈ 192 µM) | 200 µg/mL (≈ 383 µM) | 200 µg/mL (≈ 383 µM) | 200 µg/mL (≈ 383 µM) | 67% | 0.033 µg/mL (≈ 0.0633 µM) | 1000 µg/mL (≈ 1920 µM) | 60% | 1000 µg/mL (≈ 1920 µM)
NYSTATIN | – | – | – | – | – | – | – | – | 100 µg/mL | – | 500 µg/mL
Cc1nn(-c2ccccc2)c(-n2ccnc2)c1C1C(C(N)=O)=C(N)N(c2ccccc2)C2=C1C(=O)CC(C)(C)C2 (stereo not given) | 250 µg/mL (≈ 468 µM) | 200 µg/mL (≈ 375 µM) | 250 µg/mL (≈ 468 µM) | 200 µg/mL (≈ 375 µM) | 125 µg/mL (≈ 234 µM) | 125 µg/mL (≈ 234 µM) | 7% | 0.62 µg/mL (≈ 1.16 µM) | 250 µg/mL (≈ 468 µM) | 4% | 1000 µg/mL (≈ 1870 µM)
CCOC(=O)C1=C(N)N(c2ccc(Cl)cc2)C2=C(C(=O)CC(C)(C)C2)C1c1c(C)nn(-c2ccccc2)c1-n1ccnc1 (stereo not given) | 200 µg/mL (≈ 335 µM) | 125 µg/mL (≈ 209 µM) | 100 µg/mL (≈ 167 µM) | 100 µg/mL (≈ 167 µM) | 125 µg/mL (≈ 209 µM) | 100 µg/mL (≈ 167 µM) | 63% | 0.057 µg/mL (≈ 0.0955 µM) | > 1000 µg/mL | 58% | 500 µg/mL (≈ 837 µM)
CO[C@H]1/C=C/O[C@@]2(C)Oc3c(C)c(O)c4c(O)c(c(/C=N/N5CCN(C)CC5)c(O)c4c3C2=O)NC(=O)/C(C)=C\C=C\[C@H](C)[C@H](O)[C@@H](C)[C@@H](O)[C@@H](C)[C@H](OC(C)=O)[C@@H]1C [RIFAMPIN] | – | – | – | – | – | – | 98% | – | – | 98% | –
CCn1cc(C(=O)O)c(=O)c2cc(F)c(N3CCNCC3)cc21 [NORFLOXACIN] | 50 µg/mL (≈ 157 µM) | 250 µg/mL (≈ 783 µM) | 50 µg/mL (≈ 157 µM) | 50 µg/mL (≈ 157 µM) | 25 µg/mL (≈ 78.3 µM) | 25 µg/mL (≈ 78.3 µM) | – | – | – | – | –
